Our source for the IC50 and inhibition values is ChEMBL document CHEMBL1127608, “Non-peptide fibrinogen receptor antagonists. 2. Optimization of a tyrosine template as a mimic for Arg-Gly-Asp” (J Med Chem, 1994).

The target of assay [1] is T1, Integrin alpha-V/beta-3 (Homo sapiens, UniProt P05106+P06756). Nature of the assay: Inhibition of human umbilical vein endothelial cell adhesion to fibrinogen. The class given is functional, cell-based.
The target in assay [2] is T1, Integrin alpha-V/beta-3. The assay is described as follows: Inhibition of human umbilical vein endothelial cell adhesion to vitronectin. The class given is functional, cell-based.
For the next assay, the target named is Integrin alpha-5/beta-1 (Homo sapiens, UniProt P05556+P08648). The assay is described as follows: (§1) Inhibition of human umbilical vein endothelial cell adhesion to fibronectin. In kind it is functional, cell-based.
Integrin alpha-5/beta-1, sequence (P05556 21-798 limits assumed): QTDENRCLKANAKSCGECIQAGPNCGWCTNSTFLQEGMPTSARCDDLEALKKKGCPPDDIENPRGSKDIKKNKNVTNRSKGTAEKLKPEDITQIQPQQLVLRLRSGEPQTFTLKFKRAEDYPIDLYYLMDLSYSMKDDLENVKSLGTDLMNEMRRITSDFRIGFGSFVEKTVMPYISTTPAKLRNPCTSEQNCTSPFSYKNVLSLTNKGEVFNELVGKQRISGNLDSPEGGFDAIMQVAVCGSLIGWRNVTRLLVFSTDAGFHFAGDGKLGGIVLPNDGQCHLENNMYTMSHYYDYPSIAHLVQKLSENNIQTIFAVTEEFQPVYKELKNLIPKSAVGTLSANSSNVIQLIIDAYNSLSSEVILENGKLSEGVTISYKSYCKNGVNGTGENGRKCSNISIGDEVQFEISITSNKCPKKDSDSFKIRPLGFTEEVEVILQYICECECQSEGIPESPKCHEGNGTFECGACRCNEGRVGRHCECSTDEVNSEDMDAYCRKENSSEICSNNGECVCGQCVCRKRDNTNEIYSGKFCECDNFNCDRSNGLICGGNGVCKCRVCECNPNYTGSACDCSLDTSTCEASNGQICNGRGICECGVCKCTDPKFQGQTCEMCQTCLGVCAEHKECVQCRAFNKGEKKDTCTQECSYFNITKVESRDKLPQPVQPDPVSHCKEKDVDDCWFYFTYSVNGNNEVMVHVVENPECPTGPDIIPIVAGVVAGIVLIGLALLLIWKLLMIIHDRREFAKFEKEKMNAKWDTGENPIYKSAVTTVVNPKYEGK
Integrin alpha-5/beta-1, sequence (P08648 42-894 limits assumed): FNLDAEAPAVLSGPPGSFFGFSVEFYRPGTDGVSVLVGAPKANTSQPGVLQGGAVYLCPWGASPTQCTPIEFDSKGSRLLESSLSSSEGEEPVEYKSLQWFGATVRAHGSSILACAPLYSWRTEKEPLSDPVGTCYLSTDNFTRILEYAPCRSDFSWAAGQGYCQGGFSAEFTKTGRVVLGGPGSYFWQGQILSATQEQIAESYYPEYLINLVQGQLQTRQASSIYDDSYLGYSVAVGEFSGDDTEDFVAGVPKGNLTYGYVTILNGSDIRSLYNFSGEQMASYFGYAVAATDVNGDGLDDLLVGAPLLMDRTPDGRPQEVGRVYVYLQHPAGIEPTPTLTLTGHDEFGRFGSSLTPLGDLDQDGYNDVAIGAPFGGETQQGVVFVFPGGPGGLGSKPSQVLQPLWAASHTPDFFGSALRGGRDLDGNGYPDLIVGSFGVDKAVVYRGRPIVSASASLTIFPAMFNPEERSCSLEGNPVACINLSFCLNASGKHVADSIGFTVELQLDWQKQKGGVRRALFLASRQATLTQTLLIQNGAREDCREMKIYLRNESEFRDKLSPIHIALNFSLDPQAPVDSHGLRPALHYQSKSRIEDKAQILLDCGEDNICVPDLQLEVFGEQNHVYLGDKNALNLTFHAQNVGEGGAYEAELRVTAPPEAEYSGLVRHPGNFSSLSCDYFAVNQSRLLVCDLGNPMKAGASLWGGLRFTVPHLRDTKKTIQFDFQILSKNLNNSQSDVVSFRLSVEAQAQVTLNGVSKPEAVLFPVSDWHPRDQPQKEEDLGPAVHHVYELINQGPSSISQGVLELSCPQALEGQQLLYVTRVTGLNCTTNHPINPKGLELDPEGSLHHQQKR
Integrin alpha-5/beta-1, sequence (P08648 895-1049 limits assumed): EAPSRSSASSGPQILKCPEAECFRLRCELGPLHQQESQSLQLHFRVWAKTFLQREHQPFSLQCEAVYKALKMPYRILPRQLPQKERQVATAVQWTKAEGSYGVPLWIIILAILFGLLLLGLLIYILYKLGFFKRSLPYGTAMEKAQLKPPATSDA
The nature of assay [3]: as §1. The class given is functional, cell-based.
In assay [4] the target is T2, Integrin alpha-IIb/beta-3 (Homo sapiens, UniProt P05106+P08514). Nature of the assay: Inhibition of platelet aggregation by change in light transmittance at 300 uM. In kind it is functional. The method in brief: (§2)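 Human gel-filtered platelets at 2 × 10^8/mL were mixed with 0.1 mg/mL human fibrinogen, 1 mM CaCl2 and compound, then aggregated with 10 µM ADP. Light transmittance was compared between control and treated samples.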

Assay [5] has as its target T2, Integrin alpha-IIb/beta-3. The assay is described as follows: Inhibition of platelet aggregation as the concentration necessary to inhibit the change in light. The class given is functional. The method in brief: as §2
Target sequence in this assay (P05106 27-788 limits assumed): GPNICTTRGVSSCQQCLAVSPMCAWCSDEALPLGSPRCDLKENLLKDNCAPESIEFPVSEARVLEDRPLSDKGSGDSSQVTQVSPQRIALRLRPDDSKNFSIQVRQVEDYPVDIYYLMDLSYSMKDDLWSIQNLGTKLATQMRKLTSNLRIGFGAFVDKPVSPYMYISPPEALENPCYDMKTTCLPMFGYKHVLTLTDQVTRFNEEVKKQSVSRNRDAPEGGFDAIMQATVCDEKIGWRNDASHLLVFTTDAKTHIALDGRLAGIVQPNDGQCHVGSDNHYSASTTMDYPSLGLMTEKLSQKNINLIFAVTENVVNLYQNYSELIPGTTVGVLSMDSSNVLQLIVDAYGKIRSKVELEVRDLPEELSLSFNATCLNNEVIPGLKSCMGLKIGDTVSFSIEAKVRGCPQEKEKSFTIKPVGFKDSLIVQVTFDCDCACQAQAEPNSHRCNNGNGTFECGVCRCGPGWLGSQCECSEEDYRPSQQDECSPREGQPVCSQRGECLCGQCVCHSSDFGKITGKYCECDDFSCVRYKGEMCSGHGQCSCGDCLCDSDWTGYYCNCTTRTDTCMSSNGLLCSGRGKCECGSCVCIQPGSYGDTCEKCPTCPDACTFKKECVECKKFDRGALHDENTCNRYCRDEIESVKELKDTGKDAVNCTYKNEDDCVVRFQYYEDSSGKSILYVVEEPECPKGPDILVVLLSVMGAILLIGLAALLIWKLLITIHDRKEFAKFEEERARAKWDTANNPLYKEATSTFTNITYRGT
Target sequence in this assay (P08514 32-887 limits assumed): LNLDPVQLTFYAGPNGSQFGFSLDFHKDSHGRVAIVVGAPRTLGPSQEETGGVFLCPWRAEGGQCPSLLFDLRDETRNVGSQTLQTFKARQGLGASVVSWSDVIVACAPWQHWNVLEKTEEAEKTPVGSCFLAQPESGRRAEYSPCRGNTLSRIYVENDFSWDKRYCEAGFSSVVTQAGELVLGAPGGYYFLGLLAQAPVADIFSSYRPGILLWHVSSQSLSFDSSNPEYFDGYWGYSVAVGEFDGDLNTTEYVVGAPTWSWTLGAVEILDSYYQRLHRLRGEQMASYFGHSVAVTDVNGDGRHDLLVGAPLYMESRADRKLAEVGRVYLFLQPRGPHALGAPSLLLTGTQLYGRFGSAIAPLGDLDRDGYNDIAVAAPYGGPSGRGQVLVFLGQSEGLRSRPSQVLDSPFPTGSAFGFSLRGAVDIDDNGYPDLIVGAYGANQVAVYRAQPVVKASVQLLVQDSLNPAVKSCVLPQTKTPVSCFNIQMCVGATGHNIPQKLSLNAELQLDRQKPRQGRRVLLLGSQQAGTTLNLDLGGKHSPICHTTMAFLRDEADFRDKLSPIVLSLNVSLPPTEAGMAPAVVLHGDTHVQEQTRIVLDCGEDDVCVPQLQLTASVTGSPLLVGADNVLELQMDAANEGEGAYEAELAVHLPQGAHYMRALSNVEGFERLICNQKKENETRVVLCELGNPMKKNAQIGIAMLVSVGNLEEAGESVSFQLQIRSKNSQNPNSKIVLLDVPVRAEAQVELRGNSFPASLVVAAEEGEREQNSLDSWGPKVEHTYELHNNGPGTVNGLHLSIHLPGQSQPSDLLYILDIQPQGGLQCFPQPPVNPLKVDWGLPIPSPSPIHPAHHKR
Target sequence in this assay (P08514 891-1039 limits assumed): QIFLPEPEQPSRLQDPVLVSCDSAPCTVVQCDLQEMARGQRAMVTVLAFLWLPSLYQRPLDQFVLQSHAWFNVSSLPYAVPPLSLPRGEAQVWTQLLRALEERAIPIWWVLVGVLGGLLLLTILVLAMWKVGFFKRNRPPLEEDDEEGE

Molecules are shown by their SMILES. Peptide text beside a SMILES is read from it. Where only a bound is given, the exact number is not on record here.

T1 sequence (P05106 27-788 limits assumed): as the sequence (P05106 27-788 limits assumed) above
T1 sequence (P06756 31-889 limits assumed): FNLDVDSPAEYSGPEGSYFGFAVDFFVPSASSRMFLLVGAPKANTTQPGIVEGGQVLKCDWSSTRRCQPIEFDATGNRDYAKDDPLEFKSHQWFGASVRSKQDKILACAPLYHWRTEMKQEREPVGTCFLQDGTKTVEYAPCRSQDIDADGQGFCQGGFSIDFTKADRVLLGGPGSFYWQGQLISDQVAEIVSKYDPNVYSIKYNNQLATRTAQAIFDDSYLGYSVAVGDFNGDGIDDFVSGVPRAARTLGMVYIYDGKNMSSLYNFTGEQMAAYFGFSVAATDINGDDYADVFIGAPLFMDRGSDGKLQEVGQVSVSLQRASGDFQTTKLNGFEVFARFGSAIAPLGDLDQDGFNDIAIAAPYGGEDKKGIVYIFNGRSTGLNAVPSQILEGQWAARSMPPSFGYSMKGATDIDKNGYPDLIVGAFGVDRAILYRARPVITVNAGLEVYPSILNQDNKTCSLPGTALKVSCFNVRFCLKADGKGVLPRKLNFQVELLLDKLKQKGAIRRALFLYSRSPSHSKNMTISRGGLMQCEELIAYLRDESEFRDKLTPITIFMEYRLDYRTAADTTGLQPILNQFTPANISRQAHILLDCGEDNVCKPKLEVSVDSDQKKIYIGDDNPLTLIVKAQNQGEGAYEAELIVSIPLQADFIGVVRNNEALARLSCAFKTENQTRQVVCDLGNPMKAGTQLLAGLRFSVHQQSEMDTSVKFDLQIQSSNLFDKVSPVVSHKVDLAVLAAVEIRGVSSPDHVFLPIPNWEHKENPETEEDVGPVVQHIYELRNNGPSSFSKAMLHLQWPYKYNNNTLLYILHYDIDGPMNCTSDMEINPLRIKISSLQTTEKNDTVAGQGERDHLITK
T1 sequence (P06756 891-1048 limits assumed): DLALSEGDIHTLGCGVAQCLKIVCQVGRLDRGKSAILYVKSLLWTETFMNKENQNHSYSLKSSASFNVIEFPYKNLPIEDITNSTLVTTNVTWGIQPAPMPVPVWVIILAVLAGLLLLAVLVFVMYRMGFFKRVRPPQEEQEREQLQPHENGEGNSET

Broadly, the IC50 is the point on the concentration scale where inhibition reaches its midpoint. The low end stands for higher potency, the high end for lower potency. With `NC(N)=NCCC[C@H](N)C(=O)NCC(=O)N[C@@H](CC(=O)O)C(=O)N[C@@H](Cc1c[nH]c2ccccc12)C(=O)O` (H-RGDW-OH), the IC50 on Integrin alpha-V/beta-3 [1] was 34 µM; against Integrin alpha-V/beta-3 [2], 14 µM; on Integrin alpha-5/beta-1, 27 µM.
Consider `CC(C)(C)NCC(O)COc1ccc(C[C@H](NC(=O)OCc2ccccc2)C(=O)O)cc1` (stereo partly drawn), for which the concentration for half-maximal inhibition (IC50) (on Integrin alpha-V/beta-3 [1]; on Integrin alpha-V/beta-3 [2]; in assay [3]) was more than 300 µM each time.
In the case of `NCCCCCCCOc1ccc(C[C@H](NC(=O)OCc2ccccc2)C(=O)O)cc1`, the values for the IC50 on Integrin alpha-V/beta-3 [1], against Integrin alpha-V/beta-3 [2] and against Integrin alpha-5/beta-1 were 315 µM, 147 µM and more than 450 µM, respectively.
In general, inhibition refers to the drop in the measured response relative to a control, in per cent. Higher therefore signals strong suppression. In turn, `NCCCCCCOc1ccc(CCC(=O)O)cc1` showed an inhibition in assay [4] of 12%.
As to `O=C(O)[C@H](Cc1ccc(OCCCCC2CCNCC2)cc1)NS(=O)(=O)Cc1ccccc1`, the IC50 in assay [5] was 0.018 µM.
In assay [5], `NCCCCCCOc1ccc(C[C@H](NC(=O)OCc2ccccc2)C(=O)O)cc1` gave a concentration for half-maximal inhibition (IC50) of 26 µM.
With `NCCCCCCOc1ccc(C[C@H](NC(=O)CCc2ccccc2)C(=O)O)cc1`, 8 µM corresponded to half-maximal inhibition in assay [5] (IC50).
On the same count and under the same terms, to `CCCCCC(=O)N[C@@H](Cc1ccc(OCCCCC2CCNCC2)cc1)C(=O)O` belongs 0.035 µM.
Turning to `O=C(N[C@@H](Cc1ccc(OCCCCC2CCNCC2)cc1)C(=O)O)OCc1ccccc1`, the IC50 against Integrin alpha-V/beta-3 [1] came out at 158 µM; in assay [5], 0.26 µM; against Integrin alpha-V/beta-3 [2] it was 56 µM; in assay [3], 300 µM.
On to `CCCCS(=O)(=O)N[C@@H](Cc1ccc(OCCCCC2CCNCC2)cc1)C(=O)O` [TIROFIBAN], for which the IC50 against Integrin alpha-V/beta-3 [2] came to 62 µM.
Regarding `CCCCS(=O)(=O)N[C@@H](Cc1ccc(OCCCCCCN)cc1)C(=O)O`, the IC50 at Integrin alpha-V/beta-3 [1] is 330 µM; in assay [5], 0.78 µM; against Integrin alpha-V/beta-3 [2], 150 µM; on Integrin alpha-5/beta-1 it was more than 500 µM.
